Experimental data taken from ChEMBL document CHEMBL4680184, “Simple amphiphilic α-hydrazido acids: Rational design, synthesis, and in vitro bioactivity profile of a novel class of potential antimicrobial compounds” (Eur J Med Chem, 2020).
Converted amounts (≈) assume the structure as drawn.

Legend:
[1] = Retention time of the compound by RP-HPLC analysis; type: physicochemical
Summary of the method: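 RP-HPLC on C18 column (5 µm, 200 × 4.6 mm), 0.5 mL/min; hydrochlorides at 0.5–1 mg/mL in water:2-propanol 70:30, gradient to 10:90 over 40 min, then 20 min at 10:90. Adjusted retention time = instrumental retention time minus hold-up time.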

Pseudomonas aeruginosa = test: Antibacterial activity against Pseudomonas aeruginosa ATCC 27853 assessed as inhibition of visible growth after 24 hrs by broth microdilution method; type: functional
Summary of the method: (§1)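 Compounds dissolved in sterile water at the highest achievable concentration, then serially diluted in Mueller-Hinton II broth per CLSI broth microdilution. Strains grown 6 h in BHI, diluted in MHII to 1 × 10^6 cfu/mL final. Aerobic incubation 37 °C, 24 h; tetracycline internal control; bacteria-only growth controls. MIC = lowest concentration with no visible growth; triplicate.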

Enterococcus faecium = test: Antibacterial activity against Enterococcus faecium 135562 (35C) assessed as inhibition of visible growth after 24 hrs by broth microdilution method; type: functional; summary of the method: as §1
Escherichia coli [2] = test: Antibacterial activity against Escherichia coli ATCC 25922 assessed as inhibition of visible growth after 24 hrs by broth microdilution method; type: functional; summary of the method: as §1
Staphylococcus aureus [3] = test: Antibacterial activity against Staphylococcus aureus ATCC 29213 assessed as inhibition of visible growth after 24 hrs by broth microdilution method; type: functional; summary of the method: as §1
Enterococcus faecalis [4] = test: Antibacterial activity against Enterococcus faecalis ATCC 29212 assessed as inhibition of visible growth after 24 hrs by broth microdilution method; type: functional; summary of the method: as §1
[5] = Therapeutic index, ratio of HC50 for human erythrocytes to MIC for Escherichia coli ATCC 25922; type: toxicity; conditions: read-out: TI
[6] = Therapeutic index, ratio of HC50 for human erythrocytes to MIC for Staphylococcus aureus ATCC 29213; type: toxicity; conditions: read-out: TI
[7] = Hemolytic activity against human erythrocytes measured after 1 hr by microplate reader based spectrophotometric analysis; type: ADME, cell-based, Erythrocyte
Summary of the method: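 Heparinized fresh human blood washed three times in PBS pH 7.4 (1000 g, 10 min), resuspended ~20 vol %. Equal volume with 1:2 serial dilutions of compound in PBS, 1 h at 37 °C; PBS and 0.2 vol % Triton X-100 controls. Supernatant diluted 1:60, A350 read. HC50 from three- or four-parameter Hill fit; mean of three replicates.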

Escherichia coli [8] = test: Antibacterial activity against gentamicin-colistin-resistant Escherichia coli 288328 assessed as inhibition of visible growth after 24 hrs by broth microdilution method; type: functional
Summary of the method: (§2)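 Broth microdilution per CLSI: strains grown 6 h in BHI broth, diluted in Mueller-Hinton II broth to 1 × 10^6 cfu/mL, mixed 1:1 with serial dilutions of compound in MHII (compounds dissolved in sterile water); aerobic incubation 37 °C, 24 h. MIC = lowest concentration with no visible growth. Tetracycline internal control; triplicate.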

Staphylococcus aureus [9] = test: Antibacterial activity against Staphylococcus aureus ATCC 29213; type: functional; summary of the method: as §2
Escherichia coli [10] = test: Antibacterial activity against Escherichia coli ATCC 25922; type: functional; summary of the method: as §2
Enterococcus faecalis [11] = test: Antibacterial activity against Enterococcus faecalis ATCC 29212; type: functional; summary of the method: as §1

## CCCCCCCCNC(=O)CN(C(=O)CN)N(C)C(=O)C(C)(C)C
[1]
  Retention_time: 11.7 min
Pseudomonas aeruginosa
  MIC: 512 µg/mL (≈ 1440 µM)
Enterococcus faecium
  MIC: 512 µg/mL (≈ 1440 µM)
Escherichia coli [2]
  MIC: 256 µg/mL (≈ 718 µM)
Staphylococcus aureus [3]
  MIC: 512 µg/mL (≈ 1440 µM)
Enterococcus faecalis [4]
  MIC: 512 µg/mL (≈ 1440 µM)

## CCCCCCCCCCCC(=O)NN(CC(=O)NCCCCCCCC)C(=O)CN.Cl
[1]
  Retention_time: 23.5 min
Pseudomonas aeruginosa
  MIC: 128 µg/mL
Enterococcus faecium
  MIC: 8 µg/mL
Escherichia coli [2]
  MIC: 128 µg/mL
Staphylococcus aureus [3]
  MIC: 64 µg/mL
Enterococcus faecalis [4]
  MIC: 16 µg/mL
[5]
  selectivity ratio: 3.8
[6]
  selectivity ratio: 7.6
[7]
  HC50 at 1 h: 486 µg/mL

## CCCNC(=O)CN(NC(=O)OCc1ccccc1)C(=O)CN.Cl
[1]
  Retention_time: 3.4 min
Pseudomonas aeruginosa
  MIC: 512 µg/mL
Enterococcus faecium
  MIC: 512 µg/mL
Escherichia coli [2]
  MIC: 512 µg/mL
Staphylococcus aureus [3]
  MIC: 512 µg/mL
Enterococcus faecalis [4]
  MIC: 1020 µg/mL
[5]
  selectivity ratio: 1.5
[6]
  selectivity ratio: 1.5
[7]
  HC50 at 1 h: 775 µg/mL

## CCCCCCCCCCCCCCCCCCNC(=O)CN(NC(C)=O)C(=O)CN.Cl
[1]
  Retention_time: 28 min
Pseudomonas aeruginosa
  MIC: 512 µg/mL
Enterococcus faecium
  MIC: 32 µg/mL
Escherichia coli [2]
  MIC: 512 µg/mL
Staphylococcus aureus [3]
  MIC: 256 µg/mL
Enterococcus faecalis [4]
  MIC: 32 µg/mL
[5]
  selectivity ratio: 0.5
[6]
  selectivity ratio: 0.9
[7]
  HC50 at 1 h: 228 µg/mL

## CCCCCCCCCCCCCCCCCCNC(=O)CN(NC(=O)CCCCCCCCCCC)C(=O)CN.Cl
[1]
  Retention_time: 35.9 min
Pseudomonas aeruginosa
  MIC: 512 µg/mL
Enterococcus faecium
  MIC: 512 µg/mL
Escherichia coli [2]
  MIC: > 512 µg/mL
Staphylococcus aureus [3]
  MIC: 256 µg/mL
Enterococcus faecalis [4]
  MIC: 512 µg/mL
[5]
  selectivity ratio: < 0.7
[6]
  selectivity ratio: 1.4
[7]
  HC50 at 1 h: 364 µg/mL

## CCCCCCCCCCCCCCCCCCNC(=O)CN(NC(=O)CCCCCCCCCCCCCCCCC)C(=O)CN.Cl
[1]
  Retention_time: 41.8 min

## CCCCCCCCNC(=O)CN(C(=O)CN)N(C)C(C)=O
[1]
  Retention_time: 9.1 min
Pseudomonas aeruginosa
  MIC: 2050 µg/mL (≈ 6510 µM)
Enterococcus faecium
  MIC: 1020 µg/mL (≈ 3260 µM)
Escherichia coli [2]
  MIC: 2050 µg/mL (≈ 6510 µM)
Staphylococcus aureus [3]
  MIC: 2050 µg/mL (≈ 6510 µM)
Enterococcus faecalis [4]
  MIC: 1020 µg/mL (≈ 3260 µM)

## CCCCCCCCCCCCCCCCCC(=O)NN(CC(=O)NCCCCCCCCCCCC)C(=O)CN.Cl
[1]
  Retention_time: 35.8 min
Pseudomonas aeruginosa
  MIC: 512 µg/mL
Enterococcus faecium
  MIC: 256 µg/mL
Escherichia coli [2]
  MIC: 512 µg/mL
Staphylococcus aureus [3]
  MIC: 256 µg/mL
Enterococcus faecalis [4]
  MIC: 512 µg/mL
[5]
  selectivity ratio: 0.2
[6]
  selectivity ratio: 0.5
[7]
  HC50 at 1 h: 124 µg/mL

## CCCCCCCCCCCCCCCCCCNC(=O)CN(NC(=O)OCc1ccccc1)C(=O)CN.Cl
[1]
  Retention_time: 30.9 min
Pseudomonas aeruginosa
  MIC: 512 µg/mL
Enterococcus faecium
  MIC: 256 µg/mL
Escherichia coli [2]
  MIC: 512 µg/mL
Staphylococcus aureus [3]
  MIC: 512 µg/mL
Enterococcus faecalis [4]
  MIC: 512 µg/mL
[5]
  selectivity ratio: 0.5
[6]
  selectivity ratio: 0.5
[7]
  HC50 at 1 h: 243 µg/mL

## CCCCCCCCCCCCNC(=O)CN(C(=O)CN)N(C)C(C)=O
[1]
  Retention_time: 17.1 min
Pseudomonas aeruginosa
  MIC: 256 µg/mL (≈ 691 µM)
Enterococcus faecium
  MIC: 32 µg/mL (≈ 86.4 µM)
Escherichia coli [2]
  MIC: 128 µg/mL (≈ 345 µM)
Staphylococcus aureus [3]
  MIC: 64 µg/mL (≈ 173 µM)
Enterococcus faecalis [4]
  MIC: 32 µg/mL (≈ 86.4 µM)

## GENTAMICIN
Escherichia coli [8]
  MIC: 128 µg/mL
Staphylococcus aureus [9]
  MIC: 0.12 µg/mL
Escherichia coli [10]
  MIC: 0.25 µg/mL
Enterococcus faecalis [11]
  MIC: 4 µg/mL

## CCCNC(=O)CN(NC(C)=O)C(=O)CN.O=C(O)C(F)(F)F
[1]
  Retention_time: 0.3 min
Pseudomonas aeruginosa
  MIC: 2050 µg/mL
Enterococcus faecium
  MIC: 2050 µg/mL
Escherichia coli [2]
  MIC: 2050 µg/mL
Staphylococcus aureus [3]
  MIC: 1020 µg/mL
Enterococcus faecalis [4]
  MIC: 2050 µg/mL
[5]
  selectivity ratio: 1.3
[6]
  selectivity ratio: 2.6
[7]
  HC50 at 1 h: 2700 µg/mL

## CCCCCCCCNC(=O)CN(NC(=O)OCc1ccccc1)C(=O)CN.Cl
[1]
  Retention_time: 14.3 min
Pseudomonas aeruginosa
  MIC: 128 µg/mL
Enterococcus faecium
  MIC: 64 µg/mL
Escherichia coli [2]
  MIC: 64 µg/mL
Staphylococcus aureus [3]
  MIC: 64 µg/mL
Enterococcus faecalis [4]
  MIC: 128 µg/mL
[5]
  selectivity ratio: 3
[6]
  selectivity ratio: 3
[7]
  HC50 at 1 h: 189 µg/mL

## CCCCCCCCCCCCCCCCCCNC(=O)CN(NC(=O)CCCCCCC)C(=O)CN.Cl
[1]
  Retention_time: 33.1 min
Pseudomonas aeruginosa
  MIC: > 256 µg/mL
Enterococcus faecium
  MIC: > 256 µg/mL
Escherichia coli [2]
  MIC: > 256 µg/mL
Staphylococcus aureus [3]
  MIC: > 256 µg/mL
Enterococcus faecalis [4]
  MIC: > 256 µg/mL
[5]
  selectivity ratio: < 1
[6]
  selectivity ratio: < 1
[7]
  HC50 at 1 h: 267 µg/mL
